ChEMBL document CHEMBL4257580, “Tanshinone-IIA-Based Analogues of Imidazole Alkaloid Act as Potent Inhibitors To Block Breast Cancer Invasion and Metastasis in Vivo” (J Med Chem, 2018)
pIC50: −log10 of the molar value. The source made the active and inactive calls. The calls are words filed in the database; no cut-off is given here.

How the values were obtained:
MDA-MB-231 [1] = assay: Antiproliferative activity against human MDA-MB-231 cells after 72 hrs by MTT assay; assay type: functional, cell-based
In short: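 MDA-MB-231 cells grown in DMEM with 10% FBS and penicillin/streptomycin at 37 °C under 5% CO2. Seeded at 5×10^3 cells/well for 24 h, then exposed to compound across a concentration range for 72 h. MTT (5 mg/mL in PBS) added for 5 h, formazan dissolved in DMSO, absorbance read at 570 nm. Three repeats.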

HepG2 = assay: Antiproliferative activity against human HepG2 cells after 72 hrs by MTT assay; assay type: functional, cell-based; details: HepG2, 72 h
In short: (§1)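 A549, HeLa, HepG2 and normal liver L02 cells kept in DMEM with 10% FBS at 37 °C under 5% CO2. Plated at 5×10^3 cells/well for 24 h, then treated with graded concentrations for 72 h. Viability measured by MTT reduction (5 h), formazan dissolved in DMSO and read at 570 nm. Three repeats.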

A549 = assay: Antiproliferative activity against human A549 cells after 72 hrs by MTT assay; assay type: functional, cell-based; details: A549, 72 h; in short: as §1
L02 = assay: Antiproliferative activity against human L02 cells after 72 hrs by MTT assay; assay type: cell-based; details: L02, 72 h; in short: as §1
MDA-MB-231 [2] = assay: Antiinvasive activity against human MDA-MB-231 cells assessed as reduction in number of black holes at 3 uM after 24 hrs by FITC-gelatin based confocal microscopy; assay type: functional, cell-based
In short: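 Coverslips coated with poly-L-lysine, fixed with glutaraldehyde, overlaid with 0.2% FITC-gelatin in PBS/2% sucrose and quenched with sodium borohydride. Cells (2×10^5/well) plated with 0, 3 or 6 μM at 37 °C for 24 h. Gelatin degradation, seen as nonfluorescent dark holes, imaged by laser confocal microscopy; F-actin counterstained with rhodamine-phalloidin.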

MDA-MB-231 [3] = assay: Antiangiogenesis activity in human MDA-MB-231 cells xenografted in fil1:EGFP transgenic zebrafish sub-intestinal vessels assessed as inhibition of cell invasion at 5 uM measured every 24 hrs for 96 hrs by fluorescence microscopy; assay type: functional, cell-based
In short: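 Tg(fli1:EGFP) embryos at 48 hpf injected with 10–50 nL of DiI-labelled cells (~10^7 cells/mL in serum-free DMEM) into the perivitelline space near the subintestinal vessels. Ten embryos per well kept in 2 mL aquaculture water with 0 or 5 μM for 96 h. Imaged every 24 h by fluorescence microscopy; tumour area and trunk/tail fluorescence quantified, n=10/group, three experiments.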

Danio rerio [4] = assay: Toxicity in […] 24 hpf fil1:EGFP transgenic zebrafish embryo assessed as inhibition of normal angiogenesis at 2 to 4 uM after 48 hrs by fluorescence microscopy; assay type: organism-based; details: in vivo
In short: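 Non-xenografted Tg(fli1:EGFP) embryos dechorionated at 24 hpf and incubated with 0, 2 or 4 μM for 48 h, with PTK787 as positive control. Subintestinal vessel formation imaged at 72 hpf by fluorescence microscopy. n=10/group, three independent experiments.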

Danio rerio [5] = species on record: Danio rerio; assay: Ecotoxicity in fil1:EGFP transgenic zebrafish embryo up to 50 uM after 96 hrs by microscopic analysis; assay type: organism-based; details: in vivo
MDA-MB-231 [6] = assay: Cell cycle arrest in human MDA-MB-231 cells assessed as accumulation at G2 phase at 5 uM after 72 hrs by propidium iodide staining based flow cytometry (reference value: 8%); assay type: functional
MDA-MB-231 [7] = assay: Cell cycle arrest in human MDA-MB-231 cells assessed as accumulation at G1 phase at 10 uM after 72 hrs by propidium iodide staining based flow cytometry (reference value: 49.40%); assay type: functional
MDA-MB-231 [8] = assay: Cell cycle arrest in human MDA-MB-231 cells assessed as accumulation at S phase at 10 uM after 72 hrs by propidium iodide staining based flow cytometry (reference value: 42.60%); assay type: functional
MDA-MB-231 [9] = assay: Cell cycle arrest in human MDA-MB-231 cells assessed as accumulation at G2 phase at 10 uM after 72 hrs by propidium iodide staining based flow cytometry (reference value: 8%); assay type: functional
MDA-MB-231 [10] = assay: Cell cycle arrest in human MDA-MB-231 cells assessed as accumulation at G1 phase at 15 uM after 72 hrs by propidium iodide staining based flow cytometry (reference value: 49.40%); assay type: functional
MDA-MB-231 [11] = assay: Cell cycle arrest in human MDA-MB-231 cells assessed as accumulation at S phase at 15 uM after 72 hrs by propidium iodide staining based flow cytometry (reference value: 42.60%); assay type: functional
MDA-MB-231 [12] = assay: Cell cycle arrest in human MDA-MB-231 cells assessed as accumulation at G2 phase at 15 uM after 72 hrs by propidium iodide staining based flow cytometry (reference value: 8%); assay type: functional
MDA-MB-231 [13] = assay: Induction of apoptosis in human MDA-MB-231 cells assessed as late apoptotic cells at 5 uM after 72 hrs by annexin-V/propidium iodide double staining based flow cytometry (reference value: 0.12%); assay type: functional
MDA-MB-231 [14] = assay: Induction of apoptosis in human MDA-MB-231 cells assessed as early apoptotic cells at 10 uM after 72 hrs by annexin-V/propidium iodide double staining based flow cytometry (reference value: 0.02%); assay type: functional
MDA-MB-231 [15] = assay: Induction of apoptosis in human MDA-MB-231 cells assessed as early apoptotic cells at 15 uM after 72 hrs by annexin-V/propidium iodide double staining based flow cytometry (reference value: 0.02%); assay type: functional
MDA-MB-231 [16] = assay: Cell cycle arrest in human MDA-MB-231 cells assessed as up-regulation of p21 expression at 5 to 15 uM after 72 hrs by Western blot analysis; assay type: functional, cell-based
In short: (§2)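 Cells treated with 0, 5, 10 or 15 μM for 72 h. Lysates quantified by BCA, equal protein resolved on 10% tricine SDS-PAGE and transferred to nitrocellulose. Membranes blocked in 5% milk/TBST, then primary antibodies 1:1000 overnight at 4 °C and HRP secondary 1:2000 for 1 h at room temperature. Three independent experiments.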

MDA-MB-231 [17] = assay: Cell cycle arrest in human MDA-MB-231 cells assessed as downregulation of cyclin A expression at 5 to 15 uM after 72 hrs by Western blot analysis; assay type: functional, cell-based; in short: as §2
MDA-MB-231 [18] = assay: Induction of apoptosis in human MDA-MB-231 cells assessed as up-regulation cleaved caspase3 expression at 5 to 15 uM after 72 hrs by Western blot analysis; assay type: functional, cell-based; in short: as §2
MDA-MB-231 [19] = assay: Induction of apoptosis in human MDA-MB-231 cells assessed as up-regulation of PARP expression at 5 to 15 uM after 72 hrs by Western blot analysis; assay type: functional, cell-based; in short: as §2
MDA-MB-231 [20] = assay: Induction of DNA damage in human MDA-MB-231 cells assessed as up-regulation of gammaH2AX expression at 2 to 15 uM by Western blot analysis; assay type: functional, cell-based
MDA-MB-231 [21] = assay: Induction of DNA damage in human MDA-MB-231 cells assessed as down-regulation of AKT expression at 2 to 15 uM by Western blot analysis; assay type: functional, cell-based
MDA-MB-231 [22] = assay: Induction of morphological changes in human MDA-MB-231 cells assessed as roughening of cell membrane surface with large and numerous particles at 5 to 20 uM after 72 hrs; assay type: functional, cell-based
MDA-MB-231 [23] = assay: Induction of morphological changes in human MDA-MB-231 cells assessed as unevening of cell membrane surface with large and numerous particles at 5 to 20 uM after 72 hrs; assay type: functional, cell-based
MDA-MB-231 [24] = assay: Antimetastasis activity in human MDA-MB-231 cells assessed reduction in number of paxillins at 5 to 10 uM after 24 hrs by immunofluorescence based assay

Cc1coc2c3ccc4c(c3c3[nH]c(-c5ccc(O)cc5)nc3c12)CCCC4(C)C
Activity (MDA-MB-231 [1]): Dose-dependent effect
pIC50 (MDA-MB-231 [1]; MDA-MB-231, 72 h): 4.88
pIC50 (HepG2): 4.67
pIC50 (A549): 5.16
pIC50 (L02): 4.31
Activity (MDA-MB-231 [2]): Active
Activity (MDA-MB-231 [3]): Active
Activity (Danio rerio [4]): Non-Toxic
Activity (Danio rerio [5]): Non-Toxic
Activity (MDA-MB-231 [6]): 11.21%
Activity (MDA-MB-231 [7]): 35.49%
Activity (MDA-MB-231 [8]): 51.5%
Activity (MDA-MB-231 [9]): 13.01%
Activity (MDA-MB-231 [10]): 35.37%
Activity (MDA-MB-231 [11]): 54.51%
Activity (MDA-MB-231 [12]): 10.12%
Activity (MDA-MB-231 [13]): 0.43%
Activity (MDA-MB-231 [14]): 3.87%
Activity (MDA-MB-231 [15]): 6.73%
Activity (MDA-MB-231 [16]): Active
Activity (MDA-MB-231 [17]): Active
Activity (MDA-MB-231 [18]): Active
Activity (MDA-MB-231 [19]): Active
Activity (MDA-MB-231 [20]): Active
Activity (MDA-MB-231 [21]): Active
Activity (MDA-MB-231 [22]): Active
Activity (MDA-MB-231 [23]): Active
Activity (MDA-MB-231 [24]): Active
